Data on one compound can be found in ChEMBL document CHEMBL4371044, “Celastrol Promotes Weight Loss in Diet-Induced Obesity by Inhibiting the Protein Tyrosine Phosphatases PTP1B and TCPTP in the Hypothalamus” (J Med Chem, 2018).

Activity calls are given as the source filed them. The rule behind the calls is not given here.

Broadly, the IC50 is the concentration that gives 50% inhibition. High values mean a need for much substance, low ones inhibition by little substance.

For one test, the system named is Mus musculus. In words: Antiobesity activity in high fat diet-induced obese Ptpn1fl/fl/Ptpn2fl/fl null C57BL/6 mouse assessed as reduction in body weight at 100 ug/kg, ip for 10 consecutive days. Type of test: functional, organism-based. Put shortly:
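Male Ptpn1fl/fl, Ptpn2fl/fl or double-floxed mice: chow 8 weeks, then high-fat diet (45% energy from fat) 12 weeks. Bilateral intra-ARC stereotaxic injection of rAAV-CMV-Cre-GFP or rAAV-CMV-GFP, 100 nL/side. After 2 weeks recovery, vehicle or 100 μg/kg ip daily at 6 pm for 10 days; body weight tracked; two-way repeated-measures ANOVA with Tukey test; means ± SEM.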

Test [1] addresses T1, Tyrosine-protein phosphatase non-receptor type 1 (Homo sapiens) (UniProt P18031).
T1 sequence (whole entry): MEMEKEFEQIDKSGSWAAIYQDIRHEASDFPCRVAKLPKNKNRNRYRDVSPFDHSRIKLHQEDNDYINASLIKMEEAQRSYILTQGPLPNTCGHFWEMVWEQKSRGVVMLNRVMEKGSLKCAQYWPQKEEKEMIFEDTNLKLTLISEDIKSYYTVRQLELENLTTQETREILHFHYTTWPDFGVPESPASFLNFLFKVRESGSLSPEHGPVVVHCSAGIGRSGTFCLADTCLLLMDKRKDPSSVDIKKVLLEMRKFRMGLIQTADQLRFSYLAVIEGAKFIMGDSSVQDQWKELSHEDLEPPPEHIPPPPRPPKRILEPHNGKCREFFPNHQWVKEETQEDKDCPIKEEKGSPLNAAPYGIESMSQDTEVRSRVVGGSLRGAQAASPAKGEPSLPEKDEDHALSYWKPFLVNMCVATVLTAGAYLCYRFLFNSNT
In words: Inhibition of human N-terminal His6-tagged PTP1B catalytic domain (1 to 393 residues) expressed in Escherichia coli strain Rosetta2 (DE3) up to 500 uM using pNPP as substrate preincubated for 10 mins followed by substrate addition and measured after 10 mins by […].

Test [2] concerns the target T1, Tyrosine-protein phosphatase non-receptor type 1 (Homo sapiens). Put plainly: Inhibition of human N-terminal His6-tagged PTP1B catalytic domain (1 to 298 residues) expressed in Escherichia coli strain Rosetta2 (DE3) up to 500 uM using pNPP as substrate preincubated for 10 mins followed by substrate addition and measured after 10 mins by […].
In test [3] the target is T2, Tyrosine-protein phosphatase non-receptor type 1 (Homo sapiens, UniProt P18031).
T2 sequence (P18031 whole entry): T1 sequence (whole entry)
Put plainly: Binding affinity to human N-terminal His6-tagged PTP1B catalytic domain (1 to 298 residues) expressed in Escherichia coli strain Rosetta2 (DE3) assessed as dissociation rate constant […].

Test [4] deals with T3, Tyrosine-protein phosphatase non-receptor type 2 (Homo sapiens) (UniProt P17706).
T3 sequence (whole entry): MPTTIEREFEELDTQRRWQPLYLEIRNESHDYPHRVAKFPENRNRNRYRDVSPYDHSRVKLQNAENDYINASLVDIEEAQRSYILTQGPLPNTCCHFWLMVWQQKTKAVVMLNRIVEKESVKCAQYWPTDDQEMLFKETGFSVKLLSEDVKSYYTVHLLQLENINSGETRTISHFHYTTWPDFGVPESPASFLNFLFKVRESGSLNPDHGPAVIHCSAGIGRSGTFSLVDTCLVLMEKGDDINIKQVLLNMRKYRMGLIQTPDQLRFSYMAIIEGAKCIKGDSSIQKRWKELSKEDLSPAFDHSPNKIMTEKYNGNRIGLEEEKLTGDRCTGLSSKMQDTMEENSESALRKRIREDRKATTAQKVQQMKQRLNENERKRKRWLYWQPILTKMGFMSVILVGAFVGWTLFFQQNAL
Put plainly: Inhibition of human N-terminal His6-tagged TCPTP catalytic domain (1 to 336 residues) expressed in Escherichia coli strain Rosetta2 (DE3) using DiFMUP as substrate preincubated for 10 mins followed by substrate addition and measured after 10 mins in presence of 0.05% Tween20 by fluorescence assay. Put shortly: (§1)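 DiFMUP IC50 assay (1 nM enzyme, 10 min preincubation, substrate at Km, 37 °C, ex 358/em 455 nm), repeated as an aggregation check under three altered conditions: 10-fold enzyme (10 nM), 0.05% Tween 20, or 0.1 mg/mL BSA in buffer.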

Test [5] concerns the target T3, Tyrosine-protein phosphatase non-receptor type 2 (Homo sapiens). Put plainly: Inhibition of human N-terminal His6-tagged TCPTP catalytic domain (1 to 336 residues) expressed in Escherichia coli strain Rosetta2 (DE3) using DiFMUP as substrate preincubated for 10 mins followed by substrate addition and measured after 10 mins in presence of 0.1 mg/ml BSA by fluorescence assay. A digest of the protocol: as §1

Test [6] deals with T4, Tyrosine-protein phosphatase non-receptor type 11 (Homo sapiens, UniProt Q06124).
T4 sequence (Q06124 whole entry): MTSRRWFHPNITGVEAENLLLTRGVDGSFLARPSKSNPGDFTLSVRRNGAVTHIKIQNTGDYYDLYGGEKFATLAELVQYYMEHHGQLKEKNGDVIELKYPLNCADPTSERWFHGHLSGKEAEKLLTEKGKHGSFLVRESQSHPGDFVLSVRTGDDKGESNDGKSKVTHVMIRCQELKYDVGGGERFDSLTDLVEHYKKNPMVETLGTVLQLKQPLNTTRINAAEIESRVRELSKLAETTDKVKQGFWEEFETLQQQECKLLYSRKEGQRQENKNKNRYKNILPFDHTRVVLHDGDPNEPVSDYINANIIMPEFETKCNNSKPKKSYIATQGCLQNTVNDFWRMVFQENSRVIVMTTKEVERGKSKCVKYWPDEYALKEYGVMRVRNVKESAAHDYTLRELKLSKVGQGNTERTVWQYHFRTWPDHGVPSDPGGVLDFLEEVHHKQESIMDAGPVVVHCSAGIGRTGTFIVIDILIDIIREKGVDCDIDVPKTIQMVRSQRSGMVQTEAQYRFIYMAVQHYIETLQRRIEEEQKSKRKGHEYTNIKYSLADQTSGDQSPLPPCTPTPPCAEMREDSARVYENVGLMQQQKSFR
Put plainly: Inhibition of human SHP2 (246 to 527 residues) expressed in Escherichia coli strain BL21(DE3) using DiFMUP as substrate preincubated for 10 mins followed by substrate addition and measured after 10 mins by fluorescence assay. Put shortly:
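Selectivity panel on enzymes expressed in E. coli BL21(DE3), purified by nickel affinity then size exclusion. DiFMUP fluorescence assay run as for PTP1B/TCPTP, with per-enzyme conditions in a supplementary table; nonlinear regression for IC50; three independent experiments.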

The target in test [7] is Phosphatidylinositol 3,4,5-trisphosphate 3-phosphatase and dual-specificity protein phosphatase PTEN (Homo sapiens, UniProt P60484). Put plainly: Inhibition of human PTEN (1 to 403 residues) expressed in Escherichia coli strain BL21(DE3) using DiFMUP as substrate preincubated for 10 mins followed by substrate addition and measured after 10 mins by fluorescence assay.
Phosphatidylinositol 3,4,5-trisphosphate 3-phosphatase and dual-specificity protein phosphatase PTEN, sequence (P60484 whole entry, the tested form may be a part): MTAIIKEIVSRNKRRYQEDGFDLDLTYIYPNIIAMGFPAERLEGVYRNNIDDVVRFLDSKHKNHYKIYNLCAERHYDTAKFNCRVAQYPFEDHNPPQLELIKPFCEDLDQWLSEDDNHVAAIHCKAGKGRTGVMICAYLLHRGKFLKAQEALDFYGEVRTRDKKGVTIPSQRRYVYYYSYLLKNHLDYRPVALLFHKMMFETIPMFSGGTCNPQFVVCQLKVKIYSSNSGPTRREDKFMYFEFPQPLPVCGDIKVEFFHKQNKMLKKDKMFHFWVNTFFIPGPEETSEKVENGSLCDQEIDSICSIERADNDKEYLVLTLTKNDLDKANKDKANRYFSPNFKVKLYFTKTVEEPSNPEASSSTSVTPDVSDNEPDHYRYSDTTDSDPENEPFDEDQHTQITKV

As to `CC1=C(O)C(=O)C=C2C1=CC=C1[C@@]2(C)CC[C@@]2(C)[C@@H]3C[C@](C)(C(=O)O)CC[C@]3(C)CC[C@]12C` [CELASTROL], the outcome in the test on Mus musculus was Active. Also, the inhibition result in test [1], in test [2], in test [4] and in test [5] was “Active” in each case. In test [3], the koff worked out at 3.62 ×10⁻⁴ /s. The IC50 in test [6] amounted to 4.1 µM; in test [7] it was 13.3 µM.
